# Measurements published in ChEMBL document CHEMBL1153879, “Synthesis and pharmacokinetic evaluation of novel N-acyl-cordycepin derivatives with a normal alkyl chain” (Eur J Med Chem, 2009).
# Legend:
# [1] = AUC in C57BL/6 mouse at 0.5 umol/kg, po; type: ADME, organism-based; settings: plasma
# How it was run: (§1)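 Male C57BL/6 mice (20±2 g, 7 weeks old) received a single oral dose in 2% Tween-80 aqueous solution. Blood was extracted with MeOH or EtOAc, depending on the compound, and assayed by HPLC. Parameters were derived from the mean profiles (n=5).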
# [2] = system: Mus musculus; test: Half life in C57BL/6 mouse at 500 umol/kg, po assessed as transformed cordycepin levels; settings: in vivo
# [3] = Tmax in C57BL/6 mouse at 0.5 umol/kg, po; type: ADME, organism-based; settings: in vivo; how it was run: as §1
# [4] = Cmax in C57BL/6 mouse at 0.5 umol/kg, po; type: ADME, organism-based; design: dose 0.5 umol/kg, route oral; settings: in vivo; how it was run: as §1
# [5] = system: Mus musculus; test: Tmax in C57BL/6 mouse at 0.5 umol/kg, po assessed as transformed cordycepin levels; type: ADME, organism-based; settings: in vivo; how it was run: as §1
# [6] = Half life in C57BL/6 mouse at 0.5 umol/kg, po; type: ADME, organism-based; settings: in vivo; how it was run: as §1
# [7] = system: Mus musculus; test: Cmax in C57BL/6 mouse at 500 umol/kg, po assessed as transformed cordycepin levels; settings: in vivo
# [8] = system: Mus musculus; test: AUC in C57BL/6 mouse at 0.5 umol/kg, po assessed as transformed cordycepin levels; type: ADME, organism-based, Plasma; settings: in vivo, in the assay text read “500 umol/kg” for “0.5 umol/kg”; how it was run: as §1
# [9] = system: Mus musculus; test: Half life in C57BL/6 mouse at 0.5 umol/kg, po assessed as transformed cordycepin levels; type: ADME, organism-based; settings: in vivo, in the assay text read “500 umol/kg” for “0.5 umol/kg”; how it was run: as §1
SMILES,AUC [1] [µM·h],t1/2 [2] [h],Tmax [3] [h],Cmax [4] [µM],Tmax [5] [h],half-life [6] [min],Cmax [7] [µM],AUC [8] [µmol·h/L],t1/2 [9] [h]
CCCCCCCCCCCC(=O)Nc1ncnc2c1ncn2[C@@H]1O[C@H](CO)C[C@H]1O,672,10.5,6,160,8,498,15,69.1,
CCCCCCCCCCCCCCCCCC(=O)Nc1ncnc2c1ncn2[C@@H]1O[C@H](CO)C[C@H]1O,32.5,,8,22.1,10,516,2.2,3.7,10.8
CCCCCCCC(=O)Nc1ncnc2c1ncn2[C@@H]1O[C@H](CO)C[C@H]1O,1310,,5,310,7,408,20.6,83.7,9.4
CCC(=O)Nc1ncnc2c1ncn2[C@@H]1O[C@H](CO)C[C@H]1O,356,,3,120,5,264,14.1,59.9,7.5
Nc1ncnc2c1ncn2[C@@H]1O[C@H](CO)C[C@H]1O [CORDYCEPIN],19.2,,1.5,10.1,1.5,126,10.1,19.2,2.1
